The results in this text go back to ChEMBL document CHEMBL1138035, “Antitumor agents. 250. Design and synthesis of new curcumin analogues as potential anti-prostate cancer agents” (J Med Chem, 2006).

In assay [1] the test system is PC-3. The assay can be described thus: Inhibition of growth of human PC3 cell line at 20 ug/ml. It is filed as functional. Summed up:
(§1)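 Growth assay in human prostate cancer cells (LNCaP in RPMI, PC-3 in DMEM, each with 10% fetal calf serum and antibiotics). Cells were exposed to compound for 2 days. Value is % inhibition of cell growth at 20 μg/ml. Variation between replicate experiments was ≤5%.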

The test system of assay [2] is LNCaP. The assay can be described thus: Cytotoxicity against human LNCaP cell line. The assay is classed as functional, cell-based.
For assay [3], the system named is PC-3. The assay can be described thus: Cytotoxicity against human PC3 cell line. The assay is classed as functional, cell-based. The settings on record: Homo sapiens, PC-3; read-out: IC50.
In assay [4] the target is T1, Androgen receptor (Homo sapiens) (UniProt P10275).
T1 sequence (whole entry): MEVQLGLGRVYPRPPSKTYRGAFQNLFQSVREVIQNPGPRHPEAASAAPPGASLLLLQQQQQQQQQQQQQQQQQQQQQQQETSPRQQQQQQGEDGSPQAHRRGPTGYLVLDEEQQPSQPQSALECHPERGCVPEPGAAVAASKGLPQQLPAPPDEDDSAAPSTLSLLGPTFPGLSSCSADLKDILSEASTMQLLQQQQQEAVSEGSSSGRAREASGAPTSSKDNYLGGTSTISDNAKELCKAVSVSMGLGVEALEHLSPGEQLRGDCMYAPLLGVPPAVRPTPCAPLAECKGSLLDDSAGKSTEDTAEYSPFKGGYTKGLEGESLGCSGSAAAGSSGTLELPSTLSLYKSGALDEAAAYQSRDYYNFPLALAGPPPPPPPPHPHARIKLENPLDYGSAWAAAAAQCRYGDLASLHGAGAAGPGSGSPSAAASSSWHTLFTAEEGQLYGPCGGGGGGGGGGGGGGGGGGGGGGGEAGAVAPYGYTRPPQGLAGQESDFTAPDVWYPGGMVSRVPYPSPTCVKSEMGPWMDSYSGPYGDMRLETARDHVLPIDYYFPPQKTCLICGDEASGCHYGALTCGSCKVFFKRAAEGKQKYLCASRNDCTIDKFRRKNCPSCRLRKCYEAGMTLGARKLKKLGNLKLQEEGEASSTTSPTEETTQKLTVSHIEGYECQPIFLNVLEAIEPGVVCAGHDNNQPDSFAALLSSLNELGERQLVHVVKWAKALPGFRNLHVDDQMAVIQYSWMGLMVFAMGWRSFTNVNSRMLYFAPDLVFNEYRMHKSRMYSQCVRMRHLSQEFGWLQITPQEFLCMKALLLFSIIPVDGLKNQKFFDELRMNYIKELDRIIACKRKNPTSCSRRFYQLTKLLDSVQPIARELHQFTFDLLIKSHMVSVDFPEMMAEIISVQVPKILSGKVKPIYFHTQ
As to the kind of experiment: Antiandrogenic activity against human LNCaP cell line by AR transactivation assay in presence of […] at 5 uM. The assay is classed as functional, cell-based. Summed up:
(§2)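 LNCaP cells (endogenous mutant AR), kept in RPMI with 10% fetal calf serum and antibiotics, were plated 48 h before transfection. They were transfected for 5 h (SuperFect) with MMTV-luciferase reporter plus pRL-SV40 internal control, then moved to RPMI with 10% charcoal dextran-stripped serum. After 24 h, cells got 1 nM DHT plus compound for 24 h. Read-out was dual luciferase normalized to the internal control, as % of DHT-alone transactivation.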

The target in assay [5] is T1, Androgen receptor (Homo sapiens). As to the kind of experiment: Antiandrogenic activity against human PC3 cell line transfected with wild-type AR by AR transactivation assay in presence of […] at 5 uM. It is filed as functional, cell-based. The settings on record: PC-3. In short, it runs like this: (§3)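 PC-3 host cells (no functional AR), kept in DMEM with 10% fetal calf serum and antibiotics, were plated 24 h before transfection. They were transfected for 5 h (SuperFect) with wild-type AR plasmid pSG5AR, MMTV-luciferase reporter and pRL-SV40 control, then moved to DMEM with 10% charcoal-stripped serum. After 24 h, cells got 1 nM DHT plus compound for 24 h. Dual-luciferase signal was normalized to the internal control and given as % of DHT-only.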

Assay [6] has the same target. The assay can be described thus: Antiandrogenic activity against human PC3 cell line transfected with wild-type AR by AR transactivation assay in presence of […] at 3 uM. The settings on record: PC-3. It is filed as functional, cell-based. In short, it runs like this:
as §3

Assay [7] has the same target. The assay can be described thus: Antiandrogenic activity against human LNCaP cell line by AR transactivation assay in presence of […] at 3 uM. It is filed as functional, cell-based. In short, it runs like this: as §2
The subject of assay [8] is LNCaP. As to the kind of experiment: Inhibition of growth of human LNCaP cell line at 20 ug/ml. It is filed as functional. In short, it runs like this:
as §1

Usually inhibition stands for the drop in the measured response relative to a control, in per cent. Usually IC50 stands for the concentration needed to halve the response being measured. For `COc1ccc(/C=C/C(=O)/C=C(O)/C=C/c2ccc(OC)c(C)c2)cc1C`, the inhibition at 20 µg/mL in assay [1] is 44%. In addition, the IC50 was 7.7 µM in assay [2] and greater than 27.4 µM in assay [3].
For `CCO/C(O)=C/C=C(C(=O)/C=C/c1ccc(OC)c(OC)c1)C(=O)/C=C/c1ccc(OC)c(OC)c1`, the Activity is 6% in assay [4] and 40% in assay [5]. The results for the IC50 in assay [2] and in assay [3] were 0.2 µM and 1 µM, respectively.
In turn, `COc1ccc(/C=C/C(=O)/C=C(O)/C=C/c2ccc(OC)cc2OC)c(OC)c1` showed an inhibition at 20 µg/mL in assay [1] of 45%. In assay [2], the IC50 was 11.8 µM.
With `CCO/C(O)=C/C=C(C(=O)/C=C/c1ccc(OC2CCCCO2)c(OC)c1)C(=O)/C=C/c1ccc(OC2CCCCO2)c(OC)c1` (stereo unspecified), the IC50 in assay [2] was determined as 2.6 µM; in assay [3], 3.1 µM. The Activity in assay [6] is 46%; in assay [7], 54%.
On to `O=C(/C=C(O)/C=C/c1ccc(CO)o1)/C=C/c1ccc(CO)o1`, for which the inhibition at 20 µg/mL in assay [1] and in assay [8] was 37% each time.
Consider `COc1ccc(/C=C/C(=O)C(/C=C/C#N)=C(O)/C=C/c2ccc(OC)c(OC)c2)cc1OC`, for which the results for the Activity in assay [4] and in assay [5] were 42% and 68%, respectively. Besides, the results for the IC50 in assay [2] and in assay [3] were 0.2 µM and 0.7 µM, respectively.
`COc1ccc(CCC(=O)CC(O)CCc2ccc(OC)c(OC)c2)cc1OC` (stereo unspecified) came in with an inhibition at 20 µg/mL in assay [1] of 33%. This molecule showed an IC50 in assay [2] of 10.8 µM.
`COc1cc(/C=C/C(=O)/C=C/c2ccc(O)c(OC)c2)ccc1O`: the IC50 in assay [2] is 1.4 µM; in assay [3] it was 2.4 µM.
The like results for `CCNC(=O)/C=C/C(C(=O)/C=C/c1ccc(OC)c(OC)c1)=C(O)\C=C\c1ccc(OC)c(OC)c1` were, in that order, 0.6 µM and 1.2 µM.
The corresponding values for `COc1cc(OC)c(OC)cc1/C=C/C(O)=C/C(C)=O` are 12.5 µM and 10.5 µM.
Molecule `COc1ccc(/C=C/C(=O)NC(=O)/C=C/c2ccc(OC)c(OC)c2)cc1OC` displayed an inhibition at 20 µg/mL in assay [1] of 36%. Moreover, the values for the 50% inhibitory concentration (IC50) in assay [2] and in assay [3] were 2.2 µM and greater than 10 µM, respectively.
Take `CCOC(=O)CC/C(C(=O)/C=C/c1ccc(O)c(OC)c1)=C(O)\C=C\c1ccc(O)c(OC)c1`: the Activity worked out at 4% in assay [4] and 13% in assay [5]. The IC50 turned out to be 1.5 µM in assay [2] and 5.1 µM in assay [3].
For `CCOC(=O)CC/C(C(=O)/C=C/c1ccc(OC)c(OC)c1)=C(O)\C=C\c1ccc(O)c(OC)c1`, the IC50 in assay [2] was determined as 2.1 µM; in assay [3], 6.3 µM.
The corresponding values for `CCOC(=O)CCC(F)(C(=O)/C=C/c1ccc(O)c(OC)c1)C(=O)/C=C/c1ccc(O)c(OC)c1` are 6.3 µM and 9.8 µM.
The corresponding values for `COc1ccc(/C=C/C(=O)C(C)(F)C(=O)/C=C/c2ccc(OC)c(OC)c2)cc1OC` are 6.4 µM and 4.6 µM.
The like results for `COc1ccc(/C=C/C(O)=C/C(C)=O)c(OC)c1OC` were, in that order, 5.8 µM and 7.8 µM.
As to `COc1cc(/C=C/C=C/C(=O)/C=C(O)/C=C/C=C/c2ccc(O)c(OC)c2)ccc1O`, the values for the IC50 in assay [2] and in assay [3] were 4.4 µM and 10.6 µM, respectively.
In assay [1], `COc1cc(/C=C/C(=O)/C=C(O)/C=C/c2ccc(OCC=C(C)C)c(OC)c2)ccc1OCC=C(C)C` yielded an inhibition at 20 µg/mL of 41%. The IC50 in assay [2] is 6.1 µM; in assay [3] it was greater than 19.8 µM.
`CCOC(=O)CCC(F)(C(=O)/C=C/c1ccc(OC2CCCCO2)c(OC)c1)C(=O)/C=C/c1ccc(OC2CCCCO2)c(OC)c1` (stereo unspecified): the IC50 came to 7.3 µM in assay [2] and 6.3 µM in assay [3].
The like results for `COc1ccc(/C=C/C(=O)/C=C/c2ccc(OC)c(OC)c2)cc1OC` were, in that order, 3.4 µM and 3.8 µM.
